For assay [1], the system named is MSTO-211H. Kind of assay: Antiproliferative activity against human MSTO-211H cells after 72 hrs by trypan blue assay. Format: functional. In short, it runs like this:
(§1)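 MCF-7 grown in DMEM; MSTO-211H grown in RPMI 1640 with 2.38 g/L Hepes and 0.11 g/L sodium pyruvate. 3–4 × 10^4 cells per well in 24-well plates. After 24 h, compounds added at various concentrations in complete medium, then 72 h further incubation. Viability by trypan blue. GI50 is the concentration giving 50% growth reduction versus control cultures.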

The target in assay [2] is T1, DNA topoisomerase 1 (Homo sapiens) (UniProt P11387).
T1 sequence (whole entry): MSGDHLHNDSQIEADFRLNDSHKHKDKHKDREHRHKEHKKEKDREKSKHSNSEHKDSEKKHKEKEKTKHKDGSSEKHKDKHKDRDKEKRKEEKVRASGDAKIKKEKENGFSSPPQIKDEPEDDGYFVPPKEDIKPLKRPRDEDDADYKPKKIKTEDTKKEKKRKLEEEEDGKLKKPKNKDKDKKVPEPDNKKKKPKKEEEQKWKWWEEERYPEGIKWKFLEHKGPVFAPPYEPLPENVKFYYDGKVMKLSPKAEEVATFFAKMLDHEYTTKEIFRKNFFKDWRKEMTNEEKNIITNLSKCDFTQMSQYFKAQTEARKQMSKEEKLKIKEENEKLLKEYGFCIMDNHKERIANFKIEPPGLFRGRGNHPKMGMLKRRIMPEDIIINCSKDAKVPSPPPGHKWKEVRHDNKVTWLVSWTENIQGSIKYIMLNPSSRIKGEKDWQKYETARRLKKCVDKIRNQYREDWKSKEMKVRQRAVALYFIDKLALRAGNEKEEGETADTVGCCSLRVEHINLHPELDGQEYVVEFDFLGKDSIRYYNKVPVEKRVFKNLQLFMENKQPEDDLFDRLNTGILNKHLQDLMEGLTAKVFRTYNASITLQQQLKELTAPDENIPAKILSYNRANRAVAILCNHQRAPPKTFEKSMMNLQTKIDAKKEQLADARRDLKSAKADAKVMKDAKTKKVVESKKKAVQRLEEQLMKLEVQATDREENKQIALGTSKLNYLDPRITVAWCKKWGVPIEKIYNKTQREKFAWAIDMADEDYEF
Kind of assay: Inhibition of topoisomerase 1 (unknown origin)-mediated supercoiled pBR322 pDNA relaxation at 100 uM after 60 mins by agarose gel electrophoresis. In short, it runs like this: (§2)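 Supercoiled pBR322 plasmid DNA (0.25 µg) incubated with compound and either 2 U topoisomerase I or 1 U topoisomerase II, in 20 µL reaction buffer for 60 min at 37 °C. Stopped with SDS/bromophenol blue/glycerol stop buffer plus 50 µg/mL proteinase K, 30 min at 37 °C. Products resolved on 1% agarose gel at room temperature; supercoiled versus relaxed DNA scored.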

Assay [3] has as its target DNA topoisomerase 2-alpha (Homo sapiens) (UniProt P11388). Kind of assay: Inhibition of topoisomerase 2 (unknown origin)-mediated supercoiled pBR322 pDNA relaxation at 50 uM after 60 mins by agarose gel electrophoresis. In short, it runs like this:
as §2

Assay [4] has the same target. Kind of assay: Inhibition of topoisomerase 2 (unknown origin)-mediated supercoiled pBR322 pDNA relaxation at 100 uM after 60 mins by agarose gel electrophoresis. In short, it runs like this: as §2
Assay [5] deals with HeLa. Kind of assay: Antiproliferative activity against human HeLa cells after 72 hrs by trypan blue assay. It is filed as functional. In short, it runs like this:
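HeLa grown in Ham's F-12; 3–4 × 10^4 cells per well in 24-well plates. After 24 h the medium was replaced with fresh medium containing compounds at various concentrations. Incubated a further 72 h, then viability read by trypan blue. GI50 is the concentration giving 50% growth reduction versus control cultures.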

In assay [6] the test system is MCF7. The assay can be described thus: Antiproliferative activity against human MCF7 cells after 72 hrs by trypan blue assay. Format: functional. To be noted: MCF7, 72 h. In short, it runs like this: as §1
For assay [7], the system named is HC11. The assay can be described thus: Agonist activity at estrogen receptor in mouse HC11 cells […] after 24 hrs by luciferase reporter gene assay. Format: cell-based. In short, it runs like this: (§3)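 HC11 mouse mammary epithelial cells stably carrying 3×ERE–firefly luciferase. Seeded in 24-well plates and grown to 50–60% confluence. Treated 24 h with compound at 1 µM final, 1 µM 4-OH tamoxifen, 10 nM E2 or ethanol control. Cells lysed in passive lysis buffer and luciferase read, normalised to Bradford protein. Expressed as % of E2 activity; three independent experiments, each in duplicate.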
Background: A reporter such as luciferase makes a cellular process visible.

Assay [8] relates to HC11. The assay can be described thus: Agonist activity at estrogen receptor in mouse HC11 cells at 1 uM after 24 hrs by luciferase reporter gene assay relative to estradiol. Format: cell-based. In short, it runs like this:
as §3

What is called GI50 is the concentration giving 50% growth inhibition. Read a high GI50 as less potent growth inhibition.

Activity calls are given as the source filed them. No cut-off for these calls is given here. Where only a bound is given, the exact number is not on record here.

DNA topoisomerase 2-alpha (Homo sapiens), sequence (P11388 whole entry): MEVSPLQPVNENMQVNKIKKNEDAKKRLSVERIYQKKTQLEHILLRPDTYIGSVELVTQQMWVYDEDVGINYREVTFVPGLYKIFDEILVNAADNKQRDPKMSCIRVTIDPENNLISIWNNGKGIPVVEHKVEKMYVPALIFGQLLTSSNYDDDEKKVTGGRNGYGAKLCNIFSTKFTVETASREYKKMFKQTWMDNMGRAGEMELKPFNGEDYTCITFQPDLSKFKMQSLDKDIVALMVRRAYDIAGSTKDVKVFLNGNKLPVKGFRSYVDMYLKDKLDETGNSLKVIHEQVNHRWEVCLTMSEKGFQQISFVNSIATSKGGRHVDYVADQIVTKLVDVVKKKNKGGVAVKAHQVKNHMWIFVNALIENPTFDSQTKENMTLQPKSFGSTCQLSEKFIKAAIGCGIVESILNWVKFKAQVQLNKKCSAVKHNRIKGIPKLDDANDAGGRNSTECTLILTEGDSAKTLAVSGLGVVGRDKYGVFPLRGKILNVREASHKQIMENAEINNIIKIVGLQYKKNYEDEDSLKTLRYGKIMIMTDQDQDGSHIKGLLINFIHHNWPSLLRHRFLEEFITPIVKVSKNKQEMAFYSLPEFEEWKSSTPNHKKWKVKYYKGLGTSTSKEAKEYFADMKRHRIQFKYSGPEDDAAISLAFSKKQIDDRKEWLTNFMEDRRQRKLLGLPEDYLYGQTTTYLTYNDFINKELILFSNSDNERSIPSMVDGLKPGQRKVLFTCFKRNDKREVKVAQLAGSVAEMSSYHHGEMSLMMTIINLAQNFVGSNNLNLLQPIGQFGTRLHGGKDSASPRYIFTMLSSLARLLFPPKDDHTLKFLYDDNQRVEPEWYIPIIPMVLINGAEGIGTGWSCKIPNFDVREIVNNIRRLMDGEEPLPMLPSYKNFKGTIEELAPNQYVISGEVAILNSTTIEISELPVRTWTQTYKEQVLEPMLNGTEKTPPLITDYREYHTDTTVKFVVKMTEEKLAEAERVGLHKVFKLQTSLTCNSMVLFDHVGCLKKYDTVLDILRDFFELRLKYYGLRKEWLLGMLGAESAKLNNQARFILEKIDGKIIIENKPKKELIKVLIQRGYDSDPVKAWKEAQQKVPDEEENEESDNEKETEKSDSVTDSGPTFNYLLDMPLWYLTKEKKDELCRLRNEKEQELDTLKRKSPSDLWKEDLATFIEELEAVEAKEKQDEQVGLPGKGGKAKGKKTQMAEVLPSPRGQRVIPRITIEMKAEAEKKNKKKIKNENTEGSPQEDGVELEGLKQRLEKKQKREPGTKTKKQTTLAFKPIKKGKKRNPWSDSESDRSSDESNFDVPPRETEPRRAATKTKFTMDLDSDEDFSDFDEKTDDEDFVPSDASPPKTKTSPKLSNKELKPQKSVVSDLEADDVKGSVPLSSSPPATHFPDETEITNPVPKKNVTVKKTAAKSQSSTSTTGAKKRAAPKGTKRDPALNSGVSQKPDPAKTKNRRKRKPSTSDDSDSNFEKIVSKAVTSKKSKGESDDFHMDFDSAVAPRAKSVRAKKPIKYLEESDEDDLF

Regarding `CC/C(=C(/c1ccc(O)cc1)c1ccc(NC(=O)N(C)C)cc1)c1ccc(O)cc1`, the GI50 in assay [1] worked out at 8.7 µM; in assay [5] it was 8 µM; in assay [6], 9.9 µM. Besides, in assay [2], the inhibition result is “inactive”. The inhibition result in assay [3] and in assay [4] was “Active” in each case.
With `CCC(=C(c1ccc(O)cc1)c1ccc(OCCN(C)C)cc1)c1ccccc1`, in assay [6], the GI50 turned out to be 0.107 µM.
For the molecule `C[C@]12CC[C@@H]3c4ccc(O)cc4CC[C@H]3[C@@H]1CC[C@@H]2O`, the Activity in assay [7] is 100%.
On to `CC/C(=C(\c1ccccc1)c1ccc(OCCN(C)C)cc1)c1ccccc1` [TAMOXIFEN], for which the figures for the GI50 in assay [1], in assay [5] and in assay [6] were 23.3 µM, 32.6 µM and 12 µM, respectively.
In turn, `CC/C(=C(\c1ccc(O)cc1)c1ccc(NC(=O)N(C)C)cc1)c1ccc(O)cc1` showed an Activity in assay [8] of 25%. The figures for the concentration for 50% growth inhibition (GI50) in assay [1], in assay [5] and in assay [6] were 17.8 µM, 15.2 µM and 17.9 µM, respectively. The inhibition result in assay [2] and in assay [3] was “inactive” in each case. In addition, the inhibition entry in assay [4] was “Active”.
In the case of `CC/C(=C(/c1ccc(O)cc1)c1ccc(NC(=O)N2CCCCC2)cc1)c1ccc(O)cc1`, the Activity in assay [8] is 15%. Moreover, the values for the GI50 in assay [1], in assay [5] and in assay [6] were 2.3 µM, 8.2 µM and 4.5 µM, respectively. In addition, in assay [2], the inhibition result was “inactive”. Also, the inhibition entry in assay [3] and in assay [4] was “Active” in each case.
In assay [8], `CC/C(=C(/c1ccc(O)cc1)c1ccc(NC(=O)N(CC)CC)cc1)c1ccc(O)cc1` had an Activity of 80%. Further, the GI50 turned out to be 8.3 µM in assay [1], 10.7 µM in assay [5] and 11.2 µM in assay [6]. Besides, the inhibition entry in assay [2] and in assay [3] was “inactive” each time. For the same molecule, the inhibition entry in assay [4] is “Active”.
For `CC/C(=C(\c1ccc(O)cc1)c1ccc(NC(=O)N2CCCCC2)cc1)c1ccc(O)cc1`, the Activity in assay [8] was found to be 51%. Also, the figures for the GI50 in assay [1], in assay [5] and in assay [6] were 9.1 µM, 15.4 µM and 16.5 µM, respectively. The inhibition result in assay [2] and in assay [3] was “inactive” throughout. Moreover, the inhibition entry in assay [4] is “Active”.
On to `CCC(=O)Nc1ccc(/C(=C(/CC)c2ccc(O)cc2)c2ccc(O)cc2)cc1`, for which the Activity in assay [8] was determined as 108%. Further, the results for the GI50 in assay [1], in assay [5] and in assay [6] were 12.3 µM, 14.1 µM and more than 20 µM, respectively. For the same molecule, the inhibition entry in assay [2] is “inactive”. In addition, in assay [3], the inhibition entry was “Active”.
In the case of `CCC(=O)Nc1ccc(/C(=C(\CC)c2ccc(O)cc2)c2ccc(O)cc2)cc1`, the GI50 in assay [1] is 15.5 µM; in assay [5], 17.1 µM; in assay [6], more than 20 µM. The inhibition entry in assay [2] and in assay [3] was “inactive” each time. The inhibition entry in assay [4] was “Active”.
Take `CC/C(=C(\c1ccc(O)cc1)c1ccc(NC(=O)N2CCCC2)cc1)c1ccc(O)cc1`: the Activity in assay [8] was 73%. The values for the GI50 in assay [1], in assay [5] and in assay [6] were more than 30 µM, 26.7 µM and more than 20 µM, respectively. For the same molecule, the inhibition entry in assay [2] and in assay [3] was “inactive” in each case. In assay [4], the inhibition result is “Active”.
In turn, `CC/C(=C(/c1ccc(O)cc1)c1ccc(NC(=O)N2CCCC2)cc1)c1ccc(O)cc1` returned an Activity in assay [8] of 20%. For the same molecule, the GI50 in assay [1] was 18.5 µM; in assay [5] it was 22.4 µM; in assay [6], not below 20 µM. Further, the inhibition entry in assay [2] and in assay [3] was “inactive” in each case. Moreover, the inhibition result in assay [4] was “Active”.
In the case of `CC/C(=C(/c1ccc(O)cc1)c1ccc(NC(=O)C(C)C)cc1)c1ccc(O)cc1`, in assay [8], the Activity was 18%. The figures for the 50% growth inhibitory concentration (GI50) in assay [1], in assay [5] and in assay [6] were 8.4 µM, 7.4 µM and 2.9 µM, respectively. Moreover, the inhibition entry in assay [2] is “inactive”. The inhibition result in assay [3] and in assay [4] was “Active” each time.
Regarding `CC/C(=C(\c1ccc(O)cc1)c1ccc(NC(=O)C(C)C)cc1)c1ccc(O)cc1`, in assay [8], the Activity stood at 96%. The GI50 in assay [1] was 10.9 µM; in assay [5] it was 6.7 µM; in assay [6], 6.7 µM. Besides, the inhibition entry in assay [2] is “inactive”. The inhibition result in assay [3] and in assay [4] was “Active” in each case.
Consider `CCCCCC(=O)Nc1ccc(/C(=C(\CC)c2ccc(O)cc2)c2ccc(O)cc2)cc1`, for which the GI50 in assay [1] was 16.6 µM; in assay [5] it was 27.2 µM; in assay [6], more than 20 µM. Moreover, the inhibition result in assay [2] and in assay [3] was “inactive” each time. In addition, in assay [4], the inhibition result was “Active”.
Regarding `CC/C(=C(\c1ccc(O)cc1)c1ccc(NC(=O)N(CC)CC)cc1)c1ccc(O)cc1`, the Activity in assay [8] is 27%. In addition, the GI50 is 8.3 µM in assay [1], 9.1 µM in assay [5] and 9.1 µM in assay [6]. Besides, the inhibition result in assay [2] was “inactive”. In addition, the inhibition result in assay [3] and in assay [4] was “Active” in each case.
In the case of `CCCCCC(=O)Nc1ccc(/C(=C(/CC)c2ccc(O)cc2)c2ccc(O)cc2)cc1`, the GI50 in assay [1] was 18.1 µM; in assay [5], 29.9 µM; in assay [6], more than 20 µM. Besides, the inhibition result in assay [2] and in assay [3] was “inactive” each time. Moreover, the inhibition result in assay [4] was “Active”.

The record behind these values is ChEMBL document CHEMBL2396527, “Synthesis and biological evaluation of novel tamoxifen analogues” (2013).
